Laboratory results as given in ChEMBL document CHEMBL3414543, “Novel series of benzoquinones with high potency against 5-lipoxygenase in human polymorphonuclear leukocytes” (Eur J Med Chem, 2015).

Columns and labels:
[1] = target: T1, Polyunsaturated fatty acid 5-lipoxygenase (Homo sapiens, UniProt P09917); assay: Inhibition of human recombinant 5-LOX expressed in Escherichia coli BL21 incubated for 10 mins in presence of arachidonic acid by RP-HPLC based cell-free assay
T1 sequence (P09917 whole entry): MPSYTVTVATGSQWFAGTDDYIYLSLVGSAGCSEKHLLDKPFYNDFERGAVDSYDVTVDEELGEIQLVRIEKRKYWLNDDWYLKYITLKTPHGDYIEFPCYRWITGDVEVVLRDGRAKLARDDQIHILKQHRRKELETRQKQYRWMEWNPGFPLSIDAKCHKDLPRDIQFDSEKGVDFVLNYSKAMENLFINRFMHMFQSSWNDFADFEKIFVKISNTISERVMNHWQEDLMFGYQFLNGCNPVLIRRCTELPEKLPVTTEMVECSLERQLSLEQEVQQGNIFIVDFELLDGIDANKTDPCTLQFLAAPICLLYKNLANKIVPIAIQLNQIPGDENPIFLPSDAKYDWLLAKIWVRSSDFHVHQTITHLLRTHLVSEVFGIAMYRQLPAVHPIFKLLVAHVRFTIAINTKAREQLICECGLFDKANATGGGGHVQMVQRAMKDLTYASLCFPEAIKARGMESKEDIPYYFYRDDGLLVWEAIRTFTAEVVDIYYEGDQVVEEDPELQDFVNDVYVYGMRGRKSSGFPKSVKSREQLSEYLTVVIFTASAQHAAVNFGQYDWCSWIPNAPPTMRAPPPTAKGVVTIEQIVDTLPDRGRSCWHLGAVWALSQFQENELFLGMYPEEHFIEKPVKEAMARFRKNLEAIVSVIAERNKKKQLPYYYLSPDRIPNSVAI
How it was run: (§1)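 Recombinant human 5-LO, semi-purified from a 40,000 × g lysate supernatant on ATP-agarose, diluted in ice-cold PBS with 1 mM EDTA and 1 mM ATP. Preincubated 10 min at 4 °C with compound or 0.1% DMSO, warmed 30 s at 37 °C, then started with 2 mM CaCl₂ plus 20 µM AA. Reaction 10 min at 37 °C, stopped with cold methanol, products by RP-HPLC. IC₅₀ from 4–5 concentrations.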

[2] = target: T1, Polyunsaturated fatty acid 5-lipoxygenase; assay: Inhibition of 5-LOX in A23187-stimulated human blood PMNL assessed as reduction in lipoxygenase products formation in presence of arachidonic acid pre-incubated for 15 mins followed by stimulation with A23187 for 10 mins by RP-HPLC based cell based assay
How it was run: (§2)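 Human PMNL (5 × 10⁶ in 1 ml PBS pH 7.4, 1 mg/ml glucose, 1 mM CaCl₂), preincubated 15 min at 37 °C with compound or 0.1% DMSO, then stimulated 10 min at 37 °C with A23187, with or without AA. 5-LO products measured. Values are mean ± S.E. of 3–4 independent experiments. IC₅₀ read graphically from 4–5 concentrations.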

[3] = target: T2, Polyunsaturated fatty acid lipoxygenase ALOX15 (Homo sapiens) (UniProt P16050); assay: Inhibition of 15-LOX-1 in human blood PMNL assessed as remaining activity by measuring 15-HETE synthesis at 10 uM
T2 sequence (whole entry): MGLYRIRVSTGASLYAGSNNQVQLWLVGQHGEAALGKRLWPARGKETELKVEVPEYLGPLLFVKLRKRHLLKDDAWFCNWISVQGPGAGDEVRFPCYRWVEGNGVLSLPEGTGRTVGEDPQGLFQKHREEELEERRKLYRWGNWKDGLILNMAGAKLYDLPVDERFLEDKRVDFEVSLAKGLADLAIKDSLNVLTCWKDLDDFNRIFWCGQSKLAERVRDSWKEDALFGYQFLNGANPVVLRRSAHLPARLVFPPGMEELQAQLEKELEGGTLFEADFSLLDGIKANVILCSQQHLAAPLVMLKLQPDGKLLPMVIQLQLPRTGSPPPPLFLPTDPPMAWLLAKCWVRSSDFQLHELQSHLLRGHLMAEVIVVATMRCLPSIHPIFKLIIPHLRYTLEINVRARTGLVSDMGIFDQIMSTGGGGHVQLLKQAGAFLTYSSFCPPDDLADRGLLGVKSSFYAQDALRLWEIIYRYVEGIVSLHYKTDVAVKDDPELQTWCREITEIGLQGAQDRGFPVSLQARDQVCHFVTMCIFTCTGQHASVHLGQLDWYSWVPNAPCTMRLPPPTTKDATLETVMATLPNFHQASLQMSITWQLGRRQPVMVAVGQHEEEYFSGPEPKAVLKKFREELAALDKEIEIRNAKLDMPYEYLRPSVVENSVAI
How it was run: (§3)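 PMNL isolated from heparinized blood of fasted healthy donors by dextran sedimentation and Nycoprep centrifugation, with hypotonic lysis of erythrocytes. Cells at 5 × 10⁶ in 1 ml PBS pH 7.4 with 1 mg/ml glucose and 1 mM CaCl₂, preincubated 15 min at 37 °C with compound or 0.1% DMSO vehicle, then stimulated 10 min at 37 °C. 12-HETE or 15-HETE formation measured.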

Homo sapiens [4] = species: Homo sapiens; assay: Selectivity index, ratio of inhibition for 12-LOX in human blood PMNL to IC50 for 5-LOX in human blood PMNL
[5] = target: T1, Polyunsaturated fatty acid 5-lipoxygenase; assay: Inhibition of 5-LOX in A23187-stimulated human blood PMNL assessed as reduction in lipoxygenase products formation pre-incubated for 15 mins followed by stimulation with A23187 for 10 mins by RP-HPLC based cell based assay; how it was run: as §2
[6] = target: T3, Polyunsaturated fatty acid lipoxygenase ALOX12 (Homo sapiens) (UniProt P18054); assay: Inhibition of 12-LOX in human blood PMNL assessed as remaining activity by measuring 12-HETE synthesis at 10 uM; how it was run: as §3
T3 sequence (whole entry): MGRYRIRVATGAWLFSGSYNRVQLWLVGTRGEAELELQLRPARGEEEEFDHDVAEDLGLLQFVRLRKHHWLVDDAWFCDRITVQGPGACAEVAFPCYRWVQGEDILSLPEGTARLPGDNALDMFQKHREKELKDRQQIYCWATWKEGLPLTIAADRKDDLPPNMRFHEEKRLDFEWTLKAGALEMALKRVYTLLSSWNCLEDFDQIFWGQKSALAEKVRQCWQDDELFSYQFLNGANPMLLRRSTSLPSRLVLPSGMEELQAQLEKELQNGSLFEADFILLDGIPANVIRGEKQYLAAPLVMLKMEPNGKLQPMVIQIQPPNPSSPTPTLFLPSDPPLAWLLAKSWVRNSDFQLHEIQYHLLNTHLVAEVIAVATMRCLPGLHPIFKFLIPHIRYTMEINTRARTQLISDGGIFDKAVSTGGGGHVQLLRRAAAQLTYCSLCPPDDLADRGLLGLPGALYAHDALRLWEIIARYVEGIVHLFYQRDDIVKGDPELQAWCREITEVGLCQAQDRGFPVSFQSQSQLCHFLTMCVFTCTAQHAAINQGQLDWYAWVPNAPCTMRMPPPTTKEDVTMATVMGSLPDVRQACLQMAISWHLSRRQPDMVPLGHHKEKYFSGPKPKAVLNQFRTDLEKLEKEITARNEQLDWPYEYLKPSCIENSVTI

Homo sapiens [7] = species: Homo sapiens; assay: Selectivity index, ratio of inhibition for […] in human blood PMNL to IC50 for 5-LOX in human blood PMNL
[8] = target: T4, Polyunsaturated fatty acid 5-lipoxygenase (Homo sapiens) (UniProt P09917); assay: Inhibition of 5-LOX in A23187-stimulated human blood PMNL assessed as remaining activity by measuring lipoxygenase products formation at 10 uM in presence of arachidonic acid pre-incubated for 15 mins followed by stimulation with A23187 for 10 mins by RP-HPLC based cell based assay; how it was run: as §2
T4 sequence (whole entry): T1 sequence (P09917 whole entry)

[9] = target: T4, Polyunsaturated fatty acid 5-lipoxygenase (Homo sapiens); assay: Inhibition of human recombinant 5-LOX expressed in Escherichia coli BL21 assessed as remaining activity at 10 uM incubated for 10 mins in presence of arachidonic acid by RP-HPLC based cell-free assay; how it was run: as §1
[10] = target: T4, Polyunsaturated fatty acid 5-lipoxygenase (Homo sapiens); assay: Inhibition of 5-LOX in A23187-stimulated human blood PMNL assessed as remaining activity by measuring lipoxygenase products formation at 10 uM pre-incubated for 15 mins followed by stimulation with A23187 for 10 mins by RP-HPLC based cell based assay; how it was run: as §2
[11] = target: T1, Polyunsaturated fatty acid 5-lipoxygenase; assay: Inhibition of human 5-LOX by cell free assay
[12] = target: T4, Polyunsaturated fatty acid 5-lipoxygenase (Homo sapiens); assay: Potency index, ratio of IC50 for human 5-LOX by intact cell based assay to IC50 for human 5-LOX by cell free assay
[13] = target: T1, Polyunsaturated fatty acid 5-lipoxygenase; assay: Inhibition of human 5-LOX by intact cell based assay

Structure (SMILES)	IC50 [1]	IC50 [2]	Activity [3]	Selectivity Index (Homo sapiens [4])	IC50 [5]	Activity [6]	Selectivity Index (Homo sapiens [7])	Activity [8]	Activity [9]	Activity [10]	IC50 [11]	Ratio IC50 [12]	IC50 [13]
CCCCCCCCCCC1=C(OC)C(OC)=CC(=O)C1=O	130 nM	70 nM	148%	> 66	40 nM	133%	> 66	–	–	–	–	–	–
CCCCC1=C(O)C(=O)C=C(O)C1=O	> 10000 nM	> 10000 nM	82.3%	–	> 10000 nM	93.3%	–	92.8%	65.4%	93.5%	–	–	–
CCCCCCC1=C(O)C(=O)C=C(OC)C1=O	> 10000 nM	> 10000 nM	65.8%	–	> 10000 nM	44.5%	–	64.1%	71.1%	68.9%	–	–	–
CCCCCCCCCCCCCCCCC1=C(O)C(=O)C=C(OC)C1=O	> 10000 nM	1100 nM	119%	–	1000 nM	138%	–	–	60.1%	–	–	–	–
CCCCCCCCC1=C(O)C(=O)C=C(O)C1=O	380 nM	> 10000 nM	88.9%	–	> 10000 nM	75.7%	–	80.1%	–	53.5%	–	–	–
CCCCCCC1=C(O)C(=O)C=C(O)C1=O	4000 nM	> 10000 nM	89.8%	–	> 10000 nM	105%	–	79.9%	–	134%	–	–	–
CC(C)=CCC/C(C)=C/CC1=C(O)C(=O)C=C(O)C1=O	1800 nM	> 10000 nM	92%	–	> 10000 nM	80.5%	–	81.9%	–	114%	–	–	–
CC(C)=CCC/C(C)=C/CC/C(C)=C/CC1=C(O)C(=O)C=C(O)C1=O	2500 nM	> 10000 nM	95.2%	–	> 10000 nM	78.3%	–	66.6%	–	85.8%	–	–	–
CCCCCCCCCCCCCCCCC1=C(O)C(=O)C=C(O)C1=O	190 nM	> 10000 nM	105%	–	> 10000 nM	117%	–	80.5%	–	88%	–	–	–
CCCCCCCCCCCC1=C(O)C(=O)C=C(O)C1=O [EMBELIN]	60 nM	3500 nM	91.5%	–	1700 nM	74.9%	–	–	–	–	60 nM	13	800 nM
CCCCCCCCC1=C(O)C(=O)C=C(OC)C1=O	3000 nM	> 10000 nM	105%	–	> 10000 nM	86.8%	–	72.9%	–	73.5%	–	–	–
CCCCCCCCCCCCC1=C(OC)C(OC)=CC(=O)C1=O	130 nM	150 nM	133%	> 66	29 nM	135%	> 66	–	–	–	–	–	–
CCCCCCCCCCCCCCCCC1=C(OC)C(=O)C=C(OC)C1=O	1600 nM	3500 nM	97.8%	–	> 10000 nM	121%	–	–	–	80.1%	–	–	–
CCCCCCCCCCCCCC1=C(OC)C(OC)=CC(=O)C1=O	80 nM	50 nM	137%	> 66	120 nM	78.5%	> 66	–	–	–	–	–	–
CCCCCCCCCCCCCCCC1=C(OC)C(OC)=CC(=O)C1=O	620 nM	> 10000 nM	115%	–	> 10000 nM	88.9%	–	66.8%	–	57.6%	–	–	–
COC1=CC(=O)C(O)=C(C/C=C(\C)CCC=C(C)C)C1=O	> 10000 nM	> 10000 nM	112%	–	4100 nM	101%	–	65.9%	73.6%	–	–	–	–
CCCCCCCCCCCC1=C(OC)C(OC)=CC(=O)C1=O	90 nM	100 nM	105%	> 66	60 nM	236%	> 66	–	–	–	–	–	–
CCCCC1=C(OC)C(OC)=CC(=O)C1=O	> 10000 nM	5100 nM	129%	–	2200 nM	85.8%	–	–	82.9%	–	–	–	–
CCCCC1=C(O)C(=O)C=C(OC)C1=O	> 10000 nM	> 10000 nM	112%	–	> 10000 nM	91.2%	–	95.7%	70.5%	86%	–	–	–
